Experimental data: article PMC10693930 (Biochemistry, 2023)

Tests used:
[1] = biological target: T1, WT SaPC (Staphylococcus aureus, UniProt A0A0H3JRU9); assay: Pyruvate carboxylation assay; format: biochemical; settings: for h (Hill coefficient) / Ka (apparent activation constant): Table 1; for increase of apparent Ka in the presence of L-aspartate: 20 mM L-aspartate vs none
[2] = biological target: T1, WT SaPC; assay: Pyruvate carboxylation inhibition assay with CT domain inhibitors; format: biochemical; settings: SaPC; CT domain inhibitors
In short: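 WT SaPC (5 μg/mL) was pre-incubated with inhibitor and acetyl-CoA, and the reaction was started with 10× substrate mix (final 25 mM NaHCO3, 2.5 mM ATP, 12 mM pyruvate). MDH-coupled (10 U/mL MDH, 0.12 mM NADH); change in A340 monitored. Inhibitor 0–1 mM or 0–50 mM by compound. MDH-only controls. Triplicate; SD of three trials.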

[3] = biological target: E418A SaPC (Staphylococcus aureus, UniProt A0A0H3JRU9, E418A); assay: Pyruvate carboxylation inhibition assay with CT domain inhibitors; format: biochemical; settings: for change of inhibition in the presence of acetyl-CoA: 500 μM acetyl-CoA
[4] = biological target: the molecule itself; assay: SEC
[5] = Acyl-CoA alone, fit to Equation 1 (3′5′ diphosphoadenosine: Equation 2)

Nc1ncnc2c1ncn2[C@@H]1O[C@H](COP(=O)(O)O)[C@@H](OP(=O)(O)O)[C@H]1O [3′5′ diphosphoadenosine, 3’5’-diphosphoadenosine]
h (Hill coefficient) ([1]; Acyl-CoA alone): 1.6 ± 0.7
Ka (apparent activation constant) [1, 5]: 5900 ± 3100 µM
concentration range in which SaPC is activated ([1]; WT SaPC (Figure S2)): up to 7 mM
concentration at which inhibitory ([1]; WT SaPC (Figure S2), attributed to competition with ATP in BC domain): greater than 7 mM
estimated apparent Ka ([1]; WT SaPC, fit to Equation 2, Ki fixed at 5 mM): ~ 5.9 mM

CC(=O)CCCNC(=O)CCNC(=O)[C@H](O)C(C)(C)COP(=O)(O)OP(=O)(O)OC[C@H]1O[C@@H](n2cnc3c(N)ncnc32)[C@H](O)[C@@H]1OP(=O)(O)O [Acetyl-carba(dethia)-CoA, acetyl-carba(dethia)-CoA]
Ka (apparent activation constant) ([1]; Acyl-CoA + 20 mM L-aspartate): 190 ± 10 µM
h (Hill coefficient) ([1]; Acyl-CoA + 20 mM L-aspartate): 3.1 ± 0.6
h (Hill coefficient) ([1]; Acyl-CoA alone): 1.5 ± 0.2
Ka (apparent activation constant) [1, 5]: 53 ± 4 µM
increase of apparent Ka in the presence of L-aspartate ([1]; WT SaPC): ~ 4 fold

N[C@@H](CCC(=O)O)C(=O)O [L-glutamate]
concentration at which pyruvate carboxylation is inhibited ([1]; WT SaPC, nonspecific effect (Figure S5)): exceeding 100 mM

CC(=O)OCCNC(=O)CCNC(=O)[C@H](O)C(C)(C)COP(=O)(O)OP(=O)(O)OC[C@H]1O[C@@H](n2cnc3c(N)ncnc32)[C@H](O)[C@@H]1OP(=O)(O)O [Acetyl-oxa(dethia)-CoA, acetyl-oxa(dethia)-CoA]
Ka (apparent activation constant) ([1]; Acyl-CoA + 20 mM L-aspartate): 270 ± 20 µM
h (Hill coefficient) ([1]; Acyl-CoA + 20 mM L-aspartate): 3.3 ± 0.7
h (Hill coefficient) ([1]; Acyl-CoA alone): 1.5 ± 0.3
Ka (apparent activation constant) [1, 5]: 73 ± 11 µM
increase of apparent Ka in the presence of L-aspartate ([1]; WT SaPC): ~ 4 fold

CC(=O)NCCNC(=O)CCNC(=O)[C@H](O)C(C)(C)COP(=O)(O)OP(=O)(O)OC[C@H]1O[C@@H](n2cnc3c(N)ncnc32)[C@H](O)[C@@H]1OP(=O)(O)O [Acetyl-aza(dethia)-CoA, acetyl-aza(dethia)-CoA]
h (Hill coefficient) ([1]; Acyl-CoA alone): 1.3 ± 0.4
Ka (apparent activation constant) [1, 5]: 2500 ± 1000 µM

O=C(O)C(O)=Cc1ccc2ccccc2n1 [2-hydroxy-3-(quinoline-2-yl)propenoic acid]
change of potency in the presence of acetyl-CoA [2]: significantly reduced potency
inhibition of pyruvate carboxylation [3]: inhibited
change of inhibition in the presence of acetyl-CoA [3]: unchanged

O=C(O)C(=O)Cc1ccccc1 [phenylpyruvate]
change of potency in the presence of acetyl-CoA [2]: significantly reduced potency
inhibition of pyruvate carboxylation [3]: inhibited
change of inhibition in the presence of acetyl-CoA [3]: unchanged

B1: Staphylococcus aureus pyruvate carboxylase, wild type (enzyme)
chain: MKQIKKLLVANRGEIAIRIFRAAAELDISTVAIYSNEDKSSLHRYKADESYLVGSDLGPAESYLNIERIIDVAKQANVDAIHPGYGFLSENEQFARRCAEEGIKFIGPHLEHLDMFGDKVKARTTAIKADLPVIPGTDGPIKSYELAKEFAEEAGFPLMIKATSGGGGKGMRIVREESELEDAFHRAKSEAEKSFGNSEVYIERYIDNPKHIEVQVIGDEHGNIVHLFERDCSVQRRHQKVVEVAPSVGLSPTLRQRICDAAIQLMENIKYVNAGTVEFLVSGDEFFFIEVNPRVQVEHTITEMVTGIDIVKTQILVAAGADLFGEEINMPQQKDITTLGYAIQCRITTEDPLNDFMPDTGTIIAYRSSGGFGVRLDAGDGFQGAEISPYYDSLLVKLSTHAISFKQAEEKMVRSLREMRIRGVKTNIPFLINVMKNKKFTSGDYTTKFIEETPELFDIQPSLDRGTKTLEYIGNVTINGFPNVEKRPKPDYELASIPTVSSSKIASFSGTKQLLDEVGPKGVAEWVKKQDDVLLTDTTFRDAHQSLLATRVRTKDMINIASKTADVFKDGFSLEMWGGATFDVAYNFLKENPWERLERLRKAIPNVLFQMLLRASNAVGYKNYPDNVIHKFVQESAKAGIDVFRIFDSLNWVDQMKVANEAVQEAGKISEGTICYTGDILNPERSNIYTLEYYVKLAKELEREGFHILAIKDMAGLLKPKAAYELIGELKSAVDLPIHLHTHDTSGNGLLTYKQAIDAGVDIIDTAVASMSGLTSQPSANSLYYALNGFPRHLRTDIEGMESLSHYWSTVRTYYSDFESDIKSPNTEIYQHEMPGGQYSNLSQQAKSLGLGERFDEVKDMYRRVNFLFGDIVKVTPSSKVVGDMALYMVQNDLDEQSVITDGYKLDFPESVVSFFKGEIGQPVNGFNKDLQAVILKGQEALTARPGEYLEPVDFEKVRELLEEEQQGPVTEQDIISYVLYPKVYEQYIQTRNQYGNLSLLDTPTFFFGMRNGETVEIEIDKGKRLIIKLETISEPDENGNRTIYYAMNGQARRIYIKDENVHTNANVKPKADKSNPSHIGAQMPGSVTEVKVSVGETVKANQPLLITEAMKMETTIQAPFDGVIKQVTVNNGDTIATGDLLIEIEKATD
modifications: biotin, covalently tethered to the BCCP domain (co-expressed with BirA to ensure complete biotinylation; residue not stated)
stoichiometry N [4]: 4

B2: K46A SaPC (enzyme)
chain: MKQIKKLLVANRGEIAIRIFRAAAELDISTVAIYSNEDKSSLHRYAADESYLVGSDLGPAESYLNIERIIDVAKQANVDAIHPGYGFLSENEQFARRCAEEGIKFIGPHLEHLDMFGDKVKARTTAIKADLPVIPGTDGPIKSYELAKEFAEEAGFPLMIKATSGGGGKGMRIVREESELEDAFHRAKSEAEKSFGNSEVYIERYIDNPKHIEVQVIGDEHGNIVHLFERDCSVQRRHQKVVEVAPSVGLSPTLRQRICDAAIQLMENIKYVNAGTVEFLVSGDEFFFIEVNPRVQVEHTITEMVTGIDIVKTQILVAAGADLFGEEINMPQQKDITTLGYAIQCRITTEDPLNDFMPDTGTIIAYRSSGGFGVRLDAGDGFQGAEISPYYDSLLVKLSTHAISFKQAEEKMVRSLREMRIRGVKTNIPFLINVMKNKKFTSGDYTTKFIEETPELFDIQPSLDRGTKTLEYIGNVTINGFPNVEKRPKPDYELASIPTVSSSKIASFSGTKQLLDEVGPKGVAEWVKKQDDVLLTDTTFRDAHQSLLATRVRTKDMINIASKTADVFKDGFSLEMWGGATFDVAYNFLKENPWERLERLRKAIPNVLFQMLLRASNAVGYKNYPDNVIHKFVQESAKAGIDVFRIFDSLNWVDQMKVANEAVQEAGKISEGTICYTGDILNPERSNIYTLEYYVKLAKELEREGFHILAIKDMAGLLKPKAAYELIGELKSAVDLPIHLHTHDTSGNGLLTYKQAIDAGVDIIDTAVASMSGLTSQPSANSLYYALNGFPRHLRTDIEGMESLSHYWSTVRTYYSDFESDIKSPNTEIYQHEMPGGQYSNLSQQAKSLGLGERFDEVKDMYRRVNFLFGDIVKVTPSSKVVGDMALYMVQNDLDEQSVITDGYKLDFPESVVSFFKGEIGQPVNGFNKDLQAVILKGQEALTARPGEYLEPVDFEKVRELLEEEQQGPVTEQDIISYVLYPKVYEQYIQTRNQYGNLSLLDTPTFFFGMRNGETVEIEIDKGKRLIIKLETISEPDENGNRTIYYAMNGQARRIYIKDENVHTNANVKPKADKSNPSHIGAQMPGSVTEVKVSVGETVKANQPLLITEAMKMETTIQAPFDGVIKQVTVNNGDTIATGDLLIEIEKATD
modifications: biotin, covalently tethered to the BCCP domain (co-expressed with BirA to ensure complete biotinylation; residue not stated)
stoichiometry N [4]: 4

B3: R21A SaPC (enzyme)
chain: MKQIKKLLVANRGEIAIRIFAAAAELDISTVAIYSNEDKSSLHRYKADESYLVGSDLGPAESYLNIERIIDVAKQANVDAIHPGYGFLSENEQFARRCAEEGIKFIGPHLEHLDMFGDKVKARTTAIKADLPVIPGTDGPIKSYELAKEFAEEAGFPLMIKATSGGGGKGMRIVREESELEDAFHRAKSEAEKSFGNSEVYIERYIDNPKHIEVQVIGDEHGNIVHLFERDCSVQRRHQKVVEVAPSVGLSPTLRQRICDAAIQLMENIKYVNAGTVEFLVSGDEFFFIEVNPRVQVEHTITEMVTGIDIVKTQILVAAGADLFGEEINMPQQKDITTLGYAIQCRITTEDPLNDFMPDTGTIIAYRSSGGFGVRLDAGDGFQGAEISPYYDSLLVKLSTHAISFKQAEEKMVRSLREMRIRGVKTNIPFLINVMKNKKFTSGDYTTKFIEETPELFDIQPSLDRGTKTLEYIGNVTINGFPNVEKRPKPDYELASIPTVSSSKIASFSGTKQLLDEVGPKGVAEWVKKQDDVLLTDTTFRDAHQSLLATRVRTKDMINIASKTADVFKDGFSLEMWGGATFDVAYNFLKENPWERLERLRKAIPNVLFQMLLRASNAVGYKNYPDNVIHKFVQESAKAGIDVFRIFDSLNWVDQMKVANEAVQEAGKISEGTICYTGDILNPERSNIYTLEYYVKLAKELEREGFHILAIKDMAGLLKPKAAYELIGELKSAVDLPIHLHTHDTSGNGLLTYKQAIDAGVDIIDTAVASMSGLTSQPSANSLYYALNGFPRHLRTDIEGMESLSHYWSTVRTYYSDFESDIKSPNTEIYQHEMPGGQYSNLSQQAKSLGLGERFDEVKDMYRRVNFLFGDIVKVTPSSKVVGDMALYMVQNDLDEQSVITDGYKLDFPESVVSFFKGEIGQPVNGFNKDLQAVILKGQEALTARPGEYLEPVDFEKVRELLEEEQQGPVTEQDIISYVLYPKVYEQYIQTRNQYGNLSLLDTPTFFFGMRNGETVEIEIDKGKRLIIKLETISEPDENGNRTIYYAMNGQARRIYIKDENVHTNANVKPKADKSNPSHIGAQMPGSVTEVKVSVGETVKANQPLLITEAMKMETTIQAPFDGVIKQVTVNNGDTIATGDLLIEIEKATD
modifications: biotin, covalently tethered to the BCCP domain (co-expressed with BirA to ensure complete biotinylation; residue not stated)
stoichiometry N [4]: 4
